Experimental data taken from ChEMBL document CHEMBL5532699, “Design, docking optimization, and evaluation of biotin-PEG4-1,8-naphthalimide as a potent and safe antitumor agent with dual targeting of ferroptosis and DNA” (RSC Med Chem, 2024).
The source made the active and inactive calls. The rule behind the calls is not given here.

Tests used:
MGC-803 [1] = assay: Induction of cell cycle arrest at S phase in human MGC-803 cells assessed as decrease in CDK2 protein expression level at 25 to 50 uM incubated for 24 hrs by Western blot analysis; format: functional, cell-based; settings: dose 25-50 µM
How it was run: (§1)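 MGC-803 cells treated 25 or 50 μM for 24 h, lysed in ice-cold 1% SDS/Tris-HCl pH 7.5 buffer with EDTA, NaCl and protease inhibitors, spun 12,000g 18 min. Protein quantified by BCA; 40–50 μg resolved on 10% SDS-PAGE, transferred to PVDF, milk-blocked 2 h, primary antibody overnight, HRP secondary 1 h at RT. ECL detection with densitometry.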

MGC-803 [2] = assay: Induction of cell cycle arrest at S phase in human MGC-803 cells assessed as increase in P21 protein expression level at 25 to 50 uM incubated for 24 hrs by Western blot analysis; format: functional, cell-based; settings: dose 25-50 µM; how it was run: as §1
[3] = Toxicity in nude mouse xenografted with human MGC-803 cells assessed as pathological changes in lungs at 12 to 48 mg/kg, ip administered once every two days for 21 days by H and E staining based analysis; format: organism-based; settings: in vivo, 504 h, dose 12-48 mg/kg, time 21 day
How it was run: (§2)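 Nude mice carrying s.c. xenografts (1×10^6 cells, right flank) randomized at 60–80 mm³ (n = 6), dosed i.p. every 2 days in 5% v/v DMSO/saline. Major organs examined by H&E staining at 200× magnification.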

[4] = Toxicity in nude mouse xenografted with human MGC-803 cells assessed as pathological changes in liver at 12 to 48 mg/kg, ip administered once every two days for 21 days by H and E staining based analysis; format: organism-based; settings: in vivo, 504 h, dose 12-48 mg/kg, time 21 day; how it was run: as §2
U-251 = assay: Antitumor activity against human U-251 cells xenografted in nude mouse assessed as tumor inhibition ratio at 48 mg/kg, ip administered once every two days for 21 days relative to control; format: functional; settings: U-251, 504 h, time 21 day
How it was run: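 1×10^6 tumor cells injected s.c. into the right flank of nude mice. At mean tumor volume 60–80 mm³, animals randomized to vehicle or treatment groups (n = 6). Compound in 5% v/v DMSO/saline given i.p. every 2 days. Tumor size and weight recorded; volume = lw²/2 from length and width. Body weight tracked as the systemic toxicity index.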

MGC-803 [5] = assay: Induction of cell cycle arrest in human MGC-803 cells assessed as accumulation of cells at G0/G1 phase at 100 uM incubated for 24 hrs by PI staining based flow cytometry (Rvb=59.09%); format: functional
MGC-803 [6] = assay: Induction of ferroptosis in human MGC-803 cells assessed as increase in intracellular iron level incubated for 24 hrs by FerroOrange staining based confocal microscopic analysis; format: functional, cell-based; settings: dose 25-50 µM
MGC-803 [7] = assay: Effect on FACL4 protein expression in human MGC-803 cells at 25 to 50 uM incubated for 24 hrs by Western blot analysis; format: functional, cell-based; settings: dose 25-50 µM; how it was run: as §1

In the case of `CN(C)CCN1C(=O)c2cccc3c(N4CCN(C(=O)CCOCCOCCOCCOCCNC(=O)CCCCC5SCC6NC(=O)NC65)CC4)ccc(c23)C1=O` (stereo not drawn), the Activity (MGC-803 [1]) is reported as “Active”, the Activity (MGC-803 [2]) is reported as “Active” and the Activity [3] is reported as “Non-Toxic”. The Activity [4] was “Non-Toxic”, the inhibition in vivo at 48 mg/kg (U-251) was 76.2% and the Activity (MGC-803 [5]) was 39.71%. For the same molecule, the Activity (MGC-803 [6]) was “Dose-Dependent Effect” and the Activity (MGC-803 [7]) was “inactive”.
